What is called Tmax is the time from dosing to the highest level. A word on the IC50: it is the point on the concentration scale where inhibition reaches its midpoint. Usually AUC(0-inf) stands for the area under the concentration-time curve extrapolated to infinity. In general, AUC(0-t) refers to the area under the concentration-time curve up to a stated or last time point. Low readings indicate less exposure, high ones more exposure. A word on the Cmax: it is the peak of the concentration-time curve.

Data on two molecules can be found in ChEMBL document CHEMBL3085714 (J Med Chem, 2013).

The species entered for data set [1] is Mus musculus. Description: Metabolic stability in C57BL/6 mouse assessed as M-605 metabolite level in blood after 72 hrs by LC-MS/MS analysis. It counts as ADME, organism-based.
Data set [2] deals with Mus musculus. Description: Half life in C57BL/6 mouse at 10 mg/kg, po. The note with it: in vivo. The arrangement: dose 10 mg/kg, route oral. The class given is ADME, organism-based. The procedure, abridged: (§1)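 Male Black 6 C57 mice were dosed orally at 10 mg/kg. Plasma was sampled for up to 72 h postdose. Parent drug was quantified by LC-MS/MS after derivatization with 4-pyridinylboronic acid (70 °C, 40 min). Parameters came from noncompartmental analysis of mean plasma concentration–time profiles.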

Data set [3] is filed under the species Mus musculus. Nature of the data set: Metabolic stability in C57BL/6 mouse assessed as M-734 metabolite level in blood after 72 hrs by LC-MS/MS analysis. The class given is ADME, organism-based.
Data set [4] can be described thus: Tmax in C57BL/6 mouse at 10 mg/kg, po. The note with it: in vivo. Set-up: dose 10 mg/kg, route oral. It counts as ADME, organism-based.
Data set [5] is filed under the species Mus musculus. Nature of the data set: Metabolic stability in C57BL/6 mouse assessed as M-732 metabolite level in blood after 72 hrs by LC-MS/MS analysis. It counts as ADME, organism-based.
The species named for data set [6] is Mus musculus. Description: Metabolic stability in C57BL/6 mouse assessed as M-603 metabolite level in blood after 72 hrs by LC-MS/MS analysis. It counts as ADME, organism-based.
The target of data set [7] is T1, Mitogen-activated protein kinase 14 (Homo sapiens, UniProt Q16539). Description: Inhibition of p38alpha MAP kinase in human whole blood assessed as inhibition of LPS-induced TNFalpha release by ELISA. Background: ELISA stands for enzyme-linked immunosorbent assay.
T1 sequence (Q16539 whole entry): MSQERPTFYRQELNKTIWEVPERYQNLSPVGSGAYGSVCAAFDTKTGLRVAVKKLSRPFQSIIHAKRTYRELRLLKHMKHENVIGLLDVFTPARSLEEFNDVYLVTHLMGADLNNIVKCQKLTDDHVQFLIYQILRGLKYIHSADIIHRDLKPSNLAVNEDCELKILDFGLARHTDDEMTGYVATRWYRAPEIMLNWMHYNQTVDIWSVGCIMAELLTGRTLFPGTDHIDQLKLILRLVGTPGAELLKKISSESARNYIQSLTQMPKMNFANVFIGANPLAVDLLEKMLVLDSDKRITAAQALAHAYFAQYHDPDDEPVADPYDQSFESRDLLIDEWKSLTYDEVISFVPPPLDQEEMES
Data set [8] concerns Mus musculus. Nature of the data set: Terminal elimination rate in C57BL/6 mouse at 10 mg/kg, po. It counts as ADME, organism-based. The arrangement: dose 10 mg/kg, route oral. As to conditions: in vivo.
Data set [9] is described as follows: AUC (0 to infinity) in C57BL/6 mouse at 10 mg/kg, po. It counts as ADME, organism-based. The arrangement: time infinity, dose 10 mg/kg, route oral. As to conditions: plasma. The procedure, abridged: as §1
A short description of data set [10]: AUC (0 to t) in C57BL/6 mouse at 10 mg/kg, po. The note with it: plasma. Set-up: dose 10 mg/kg, route oral. It counts as ADME, organism-based. The procedure, abridged:
as §1

In data set [11] the target is T1, Mitogen-activated protein kinase 14. Description: Competitive inhibition of p38alpha MAP kinase (unknown origin) in presence of 100 uM ATP.
A short description of data set [12]: Cmax in C57BL/6 mouse at 10 mg/kg, po. It counts as ADME, organism-based. The arrangement: dose 10 mg/kg, route oral. The note with it: in vivo. The procedure, abridged:
as §1

In data set [13] the test system is Liver microsome. Nature of the data set: Metabolic stability in male human liver microsomes. The class given is ADME. The procedure, abridged:
(§2)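 Pooled liver microsomes, male and female, from rat and human were incubated separately. Time–concentration profiles of metabolite formation were followed by LC-MS. Incubations were run in triplicate and reported as mean ± SEM.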

Data set [14] can be described thus: Metabolic stability in human/rat liver microsomes at 1 mg/ml after 180 mins by LC/MS analysis. The note with it: read-out: Stability. The class given is ADME, Microsome. The procedure, abridged: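 Rat and human liver microsomes were incubated with microsomal protein standardized to 1 mg/mL. Aliquots were withdrawn immediately after reaction start and at 10, 20, 40, 60, 120 and 180 min, then analysed by LC-MS.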
(Liver microsomes are a subcellular fraction often used to study metabolism.)

Data set [15] has as its system Liver microsome. Nature of the data set: Metabolic stability in female human liver microsomes. It counts as ADME. The procedure, abridged: as §2
Data set [16] deals with Liver microsome. Nature of the data set: Metabolic stability in female rat liver microsomes. The class given is ADME. The procedure, abridged:
as §2

The subject of data set [17] is Liver microsome. Nature of the data set: Metabolic stability in male rat liver microsomes. The class given is ADME. The procedure, abridged:
as §2

For the molecule `O=C1c2cc(OC[C@H](O)CO)ccc2COc2cc(Nc3ccc(F)cc3F)ccc21`, the Stability result in the data set filed under Mus musculus [1], in the data set listed under Mus musculus [3], in the data set listed under Mus musculus [5] and in the data set filed under Mus musculus [6] was “Unstable” throughout. Besides, the t1/2 in the data set with Mus musculus [2] worked out at 3.95 h. Also, the Tmax in data set [4] was determined as 1 h. The IC50 in [7] was 233 nM; in data set [11] it was 14 nM. The Kel with Mus musculus [8] came to 0.0243 h⁻¹. Further, in [9], the AUC(0-inf) was 6990 ng·h/mL. In data set [10], this molecule registered an AUC(0-t) of 6590 ng·h/mL. This molecule also yielded a Cmax in data set [12] of 627 ng/mL.
For `O=C1c2ccccc2CCc2cc(Nc3ccc(F)cc3F)ccc21`, the Stability entry in the data set with Liver microsome [13], with Liver microsome [15], in the data set on Liver microsome [16] and in the data set with Liver microsome [17] was “Unstable” each time. Moreover, the remaining at 3 h in data set [14] was 43%. Moreover, the results for the IC50 in data set [7] and in data set [11] were 1910 nM and 95 nM, respectively.
